Published values collected from several papers.
Protocols differ between the studies behind these lines.
Target: SRSF protein kinase 2 (SRPK2, Homo sapiens, UniProt P78362)

Compound | read-out | method | tested at | remaining binding
O=C(Nc1c[nH]nc1C(=O)NC1CCNCC1)c1cc(F)cc(F)c1 | binding | competition with immobilised ligand | 1 µM | 85%
N[C@@H]1CCN(c2nccc(-c3cnn4ncccc34)n2)C1 | binding |  | 1 µM | 100%
COc1cnc(Nc2cccc(S(N)(=O)=O)c2)nc1N1CCN(c2ccccc2)C(=O)C1 | binding | competition with immobilised ligand | 1 µM | 89%
F[C@@H]1CCN(c2nccc(-c3cnn4ncccc34)n2)C1 | binding |  | 1 µM | 80%
Cc1nc(N2CC[C@@H](O)C2)ncc1-c1cc(C(F)(F)F)cc2[nH]ncc12 | binding | competition with immobilised ligand | 1 µM | 100%
CCN1CCN(Cc2ccc(C(=O)Nc3ccc(C)c(Oc4ccc5c(c4)CC(=O)N5)c3)cc2C(F)(F)F)CC1 | binding | competition with immobilised ligand | 1 µM | 100%
CN(C)c1nccc(-c2cnn3ncccc23)n1 | binding |  | 1 µM | 100%
O=C(N1CCS(=O)(=O)CC1)N1C[C@H](c2ccc(OC(F)(F)F)cc2)C[C@H](c2nc(C3CC3)no2)C1 | cell-free assay | competition with immobilised ligand | 1 µM | 100%
c1cnn2ncc(-c3ccnc(N4CCC45COC5)n3)c2c1 | binding |  | 1 µM | 70%
CS(=O)(=O)N1CCCC(NC(=O)[C@H](CCC2CCCCC2)NC(=O)c2ccc(CNC(=O)c3cnc4ccccn34)cc2)C1 (stereo partly drawn) | cell-free assay | competition with immobilised ligand | 0.1 µM | 83%
c1cncc(-c2cccc(Nc3nccc(NC4CCCCC4)n3)c2)c1 | binding | competition with immobilised ligand | 10 µM | 100%
COc1ncc2cc3ccccc3nc2c1C#N | cell-free assay | competition with immobilised ligand | 5 µM | 100%
Cc1cnc(Nc2ccc(C(=O)N3CCC(N4CCCC4)CC3)cc2)nc1-c1cc2ccccc2s1 | binding | competition with immobilised ligand | 1 µM | 100%
C[C@@H]1CCN(c2nccc(-c3cnn4ncccc34)n2)C1 | binding |  | 1 µM | 100%
O=C(c1ccc(Nc2ncc(Cl)c(-c3ccc(Cl)s3)n2)cc1)N1CCC(N2CCCC2)CC1 | binding | competition with immobilised ligand | 1 µM | 89%
CC1=C(C#N)C(c2ccc3c(c2)c(NC(=O)c2ccccc2C)nn3C)C(C#N)=C(C)N1 | cell-free assay | competition with immobilised ligand | 1 µM | 88%
O=C(NCCCN1CCOCC1)c1ccc(Nc2nccc(-c3cc4ccccc4s3)n2)cc1 | binding | competition with immobilised ligand | 1 µM | 99%
CC(=O)C1=C(C)N(c2cccc(C(F)(F)F)c2)C(=O)N[C@@H]1c1ccc(C#N)nc1 | cell-free assay | competition with immobilised ligand | 1 µM | 100%
COc1ccnn2ncc(-c3ccnc(N(C)C)n3)c12 | binding |  | 1 µM | 100%
COc1cnc(Nc2cccc(S(N)(=O)=O)c2)nc1N1CCN(c2ccccc2)CC1 | binding | competition with immobilised ligand | 1 µM | 87%
CN(C)C(=O)Cn1cc(-c2nc(C3(c4ccc(-c5cnc(N)nc5)cc4)CC3)no2)cn1 | cell-free assay | competition with immobilised ligand | 1 µM | 91%
